Assay results taken from article PMC3609526 (Diabetes Care, 2013).

Experiment: Euglycemic clamp study: pharmacodynamics by glucose infusion rate
Format: in vivo, human (type 1 diabetic patients)
Conditions: for GIR tmax50 (time to reach 50% of maximum GIR) / GIR tmax (time to reach maximum GIR): euglycemic clamp, 12 patients, mean ± SD
Outline: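 Crossover design with a 5–21 d washout, in fasting C-peptide-negative patients. During a 3–7 h run-in, IV human insulin/glucose held plasma glucose at 5.5 ± 1.1 mmol/L, with insulin tapered off over the last hour. At time 0, a fast-acting insulin analogue was injected into abdominal s.c. fat. Variable 10% glucose then ran for 8 h. Arterialized venous glucose (arm warmed at 55°C) was measured every 5–10 min in duplicate, and GIR AUC was calculated.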

[1] = 9 × 2 IU dispersed s.c. boluses

insulin aspart
GIR tmax50 (time to reach 50% of maximum GIR) (1 × 18 IU single s.c. bolus): 49 ± 16 min
GIR tmax (time to reach maximum GIR) (1 × 18 IU single s.c. bolus): 127 ± 93 min
GIR tmax50 (time to reach 50% of maximum GIR) [1]: 38 ± 9 min
GIR tmax (time to reach maximum GIR) [1]: 68 ± 33 min
shortening of time to reach maximum GIR (9 × 2 IU vs. 1 × 18 IU): ~50%
